The values that follow come from ChEMBL document CHEMBL2062403, “Disulfide prodrugs of albitiazolium (T3/SAR97276): synthesis and biological activities” (J Med Chem, 2012).

Series [1] concerns Plasmodium vinckei petteri. Description: Antimalarial activity against Plasmodium vinckei petteri 279BY infected in ip dosed Swiss mouse assessed as reduction in parasitemia administered QD for 4 days measured on day 5. The class given is functional. The method in brief:
(§1)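 P. vinckei-infected mice, 4-day suppressive test, dosing once daily for 4 days by ip or oral route; vehicle DMSO for both routes except some compounds given in 0.9% NaCl (ip) or water (po); ED50 = dose inhibiting in vivo parasite growth by 50%.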

Series [2] relates to Plasmodium falciparum. As to the kind of experiment: Antiplasmodial activity against Plasmodium falciparum assessed as inhibition of [3H]hypoxanthine incorporation after 48 hrs. The class given is functional, organism-based. The method in brief: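 P. falciparum Nigerian strain blood stages, modified Desjardins microtiter test; drug contact one parasite cycle (48 h); growth read as [³H]hypoxanthine incorporation into nucleic acids; IC50 = concentration giving 50% growth inhibition.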

The test system of series [3] is Plasmodium vinckei petteri. Description: Antimalarial activity against Plasmodium vinckei petteri 279BY infected in po dosed Swiss mouse assessed as reduction in parasitemia administered QD for 4 days measured on day 5. The class given is functional. The method in brief:
as §1

In series [4] the test system is Mus musculus. Description: Prodrug conversion in ip dosed Swiss mouse assessed as albitiazolium bromide formation administered QD for 4 days. The class given is ADME, organism-based. The note with it: in vivo, 96 h.
For series [5], the system named is Plasmodium vinckei petteri. As to the kind of experiment: Ratio of ED50 for Plasmodium vinckei petteri 279BY infected in […] dosed Swiss mouse. The class given is functional.
Series [6] has as its system Mus musculus. As to the kind of experiment: Prodrug conversion in po dosed Swiss mouse assessed as albitiazolium bromide formation administered QD for 4 days. The conditions noted are these: in vivo, 96 h. The class given is ADME, organism-based.
Series [7] is described as follows: Aqueous solubility of the compound. The class given is physicochemical. The conditions noted are these: water.

What is called ED50 is the dose that gives a 50% effect, or the effect in half of the subjects. A word on the IC50: it is the point on the concentration scale where inhibition reaches its midpoint. For the compound `CCCSS/C(CCO)=C(/C)N(C=O)CCCCCCCCCCCCN(C=O)/C(C)=C(/CCO)SSCCC`, the ED50 in series [1] is 0.5 mg/kg; in series [3], over 54 mg/kg. Also, the IC50 in series [2] was determined as 1.3 nM. Besides, in series [4], the Drug metabolism result is given as “Active”.

Regarding `Cc1c(CCOP(=O)(O)O)sc[n+]1CCCCCCCCCCCC[n+]1csc(CCOP(=O)(O)O)c1C`, the results for the ED50 in series [1] and in series [3] were 0.34 mg/kg and 34 mg/kg, respectively. For the same compound, in series [2], the IC50 was 6.65 nM. Also, the “Ratio ED50” value in series [5] is 1.

As for `CSS/C(CCO)=C(/C)N(C=O)CCCCCCCCCCCCN(C=O)/C(C)=C(/CCO)SSC`, the figures for the ED50 in series [1] and in series [3] were 0.4 mg/kg and 15 mg/kg, respectively. Besides, in series [2], the IC50 was 6 nM. The “Ratio ED50” value in series [5] was found to be 2.7. The Drug metabolism result in series [6] and in series [4] was “Active” each time.

For `CCSS/C(CCOP(=O)([O-])[O-])=C(/C)N(C=O)CCCCCCCCCCCCN(C=O)/C(C)=C(/CCOP(=O)([O-])[O-])SSCC.[Li+].[Li+].[Li+].[Li+]`, the ED50 in series [1] amounted to 1.1 mg/kg; in series [3], 60 mg/kg. Also, the half-inhibitory concentration (IC50) in series [2] was 5700 nM. Moreover, the “Ratio ED50” value in series [5] was found to be 1.8. The Drug metabolism entry in series [4] was “Active”.

`C/C1=C(\CCOC(=O)[C@@H](N)C(C)C)SS/C(CCOC(=O)[C@@H](N)C(C)C)=C(/C)N(C=O)CCCCCCCCCCCCN1C=O.Cl`: the ED50 in series [1] is 1 mg/kg; in series [3] it was 37 mg/kg. For the same compound, the IC50 in series [2] worked out at 590 nM. Besides, the “Ratio ED50” value in series [5] is reported as 4.1. For the same compound, the Drug metabolism result in series [4] was “Active”.

`CC(=O)OCC/C1=C(\C)N(C=O)CCCCCCCCCCCCN(C=O)/C(C)=C(/CCOC(C)=O)SS1`: the ED50 was 1 mg/kg in series [1] and 7.3 mg/kg in series [3]. Besides, in series [2], the IC50 was found to be 24 nM. In series [5], the “Ratio ED50” value was 13.7. In addition, in series [4], the Drug metabolism result was “Active”.

For orientation: solubility means the dissolved amount per volume that the medium holds. Read a low solubility as little dissolved substance. Regarding `C/C1=C(\CCOC(=O)[C@@H](N)CCCCN)SS/C(CCOC(=O)[C@@H](N)CCCCN)=C(/C)N(C=O)CCCCCCCCCCCCN1C=O.Cl.Cl`, the median effective dose (ED50) came out at 0.9 mg/kg in series [1] and 50 mg/kg in series [3]. The half-inhibitory concentration (IC50) in series [2] came to 130 nM. Further, the “Ratio ED50” value in series [5] worked out at 1.8. Moreover, the solubility in series [7] stood at 27 mg/mL. The Drug metabolism result in series [4] is on record as “Active”.

For `Cc1c(CCO)sc[n+]1CCCCCCCCCCCC[n+]1csc(CCO)c1C.[Br-].[Br-]` [ALBITIAZOLIUM BROMIDE], the 50% effective dose (ED50) is 0.2 mg/kg in series [1] and 13 mg/kg in series [3]. Moreover, the “Ratio ED50” value in series [5] is on record as 1.5.

As for `CSS/C(CCOC(=O)[C@@H](N)C(C)C)=C(/C)N(C=O)CCCCCCCCCCCCN(C=O)/C(C)=C(/CCOC(=O)[C@@H](N)C(C)C)SSC.Cl`, the ED50 was 1 mg/kg in series [1] and 58 mg/kg in series [3]. Moreover, the IC50 in series [2] was determined as 160 nM. Also, the “Ratio ED50” value in series [5] came out at 1.7. Also, the Drug metabolism entry in series [4] was “Active”.

For the compound `CCSS/C(CCO)=C(/C)N(C=O)CCCCCCCCCCCCN(C=O)/C(C)=C(/CCO)SSCC`, the values for the ED50 in series [1] and in series [3] were 1.1 mg/kg and 44 mg/kg, respectively. For the same compound, the IC50 in series [2] came to 5.4 nM. Further, the “Ratio ED50” value in series [5] is reported as 2.5. In series [4], the Drug metabolism entry is “Active”.

On to `C/C(=C(\CCO)SSCc1ccccc1)N(C=O)CCCCCCCCCCCCN(C=O)/C(C)=C(/CCO)SSCc1ccccc1`, for which the results for the ED50 in series [1] and in series [3] were 1.3 mg/kg and 80 mg/kg, respectively. For the same compound, the IC50 in series [2] was found to be 14.4 nM. Further, in series [5], the “Ratio ED50” value is reported as 1.6. Besides, in series [4], the Drug metabolism entry was “Active”.

With `C/C1=C(\CCO)SS/C(CCO)=C(/C)N(C=O)CCCCCCCCCCCCN1C=O`, the ED50 came out at 0.9 mg/kg in series [1] and 22 mg/kg in series [3]. In addition, the half-inhibitory concentration (IC50) in series [2] is 65 nM. In addition, the Drug metabolism entry in series [4] is listed as “Active”.

As for `CCOP(=O)(OCC)OCC/C(SSCC)=C(\C)N(C=O)CCCCCCCCCCCCN(C=O)/C(C)=C(/CCOP(=O)(OCC)OCC)SSCC`, the ED50 in series [1] was over 1 mg/kg; in series [3], over 90 mg/kg. Also, in series [2], the IC50 was 61.7 nM.

With `CSS/C(CCOC(=O)[C@@H](N)CCCCN)=C(/C)N(C=O)CCCCCCCCCCCCN(C=O)/C(C)=C(/CCOC(=O)[C@@H](N)CCCCN)SSC.Cl.Cl`, the values for the ED50 in series [1] and in series [3] were 1 mg/kg and 44 mg/kg, respectively. In series [2], the IC50 is 120 nM. In addition, the “Ratio ED50” value in series [5] is 2.3. For the same compound, in series [7], the concentration in solution (solubility) was 27 mg/mL. Moreover, the Drug metabolism entry in series [4] is “Active”.

Consider `C/C(=C(\CCOP(=O)([O-])[O-])SSCc1ccccc1)N(C=O)CCCCCCCCCCCCN(C=O)/C(C)=C(/CCOP(=O)([O-])[O-])SSCc1ccccc1.[Li+].[Li+].[Li+].[Li+]`, for which the figures for the ED50 in series [1] and in series [3] were 3 mg/kg and over 90 mg/kg, respectively. In series [2], the IC50 came out at 4400 nM. The Drug metabolism result in series [4] was “Active”.

As for `CCSS/C(CCOP1(=O)OCc2ccccc2O1)=C(/C)N(C=O)CCCCCCCCCCCCN(C=O)/C(C)=C(/CCOP1(=O)OCc2ccccc2O1)SSCC` (centres undefined), the 50% effective dose (ED50) in series [1] was 5 mg/kg; in series [3] it was over 90 mg/kg. The IC50 in series [2] was determined as 520 nM. Besides, the Drug metabolism entry in series [4] is recorded as “Active”.

`CCN(CC)CCCC(C)Nc1ccnc2cc(Cl)ccc12` (centres undefined) [CHLOROQUINE]: the ED50 in series [1] worked out at 1.1 mg/kg; in series [3] it was 3.4 mg/kg.

Take `C/C(=C(\CCOP1(=O)OCc2ccccc2O1)SSCc1ccccc1)N(C=O)CCCCCCCCCCCCN(C=O)/C(C)=C(/CCOP1(=O)OCc2ccccc2O1)SSCc1ccccc1` (centres undefined): the ED50 in series [1] was over 5 mg/kg; in series [3], over 90 mg/kg. For the same compound, the IC50 in series [2] was 865 nM.
